An excerpt weighted towards active compounds, which were near 10% of everything screened.
PMI activator = activators of human PMI, primary screen, biochemical, fluorescence intensity, near-Km mannose 6-phosphate. purified human PMI, coupled resazurin fluorescence, 20 min; active compounds read high; 1 = vehicle control, 0 substrate-free wells. activation factor at 20 µM. 0.005% of 190,000 active;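 active means activation factor of 2 or more at 20 µM, relative to plate controls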
Target sequence (P34949 whole entry, looked up): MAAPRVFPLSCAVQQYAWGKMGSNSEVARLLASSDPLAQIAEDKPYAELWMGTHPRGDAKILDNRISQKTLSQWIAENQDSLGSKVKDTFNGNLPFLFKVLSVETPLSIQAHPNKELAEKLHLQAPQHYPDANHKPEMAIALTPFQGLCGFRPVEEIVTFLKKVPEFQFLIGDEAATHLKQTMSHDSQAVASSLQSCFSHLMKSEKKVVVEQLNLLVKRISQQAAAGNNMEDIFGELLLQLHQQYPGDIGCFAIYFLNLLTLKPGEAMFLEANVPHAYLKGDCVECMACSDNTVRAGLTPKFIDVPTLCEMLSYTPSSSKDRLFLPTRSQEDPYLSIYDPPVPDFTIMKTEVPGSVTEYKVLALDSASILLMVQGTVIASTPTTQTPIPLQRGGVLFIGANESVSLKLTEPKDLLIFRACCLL
WT yeast gro inh = growth inhibition of WT strain, primary screen, mitochondrial fusion inhibitor project, WT and mutant strains, chemical genetic | mitochondrial fusion phenotypic screen | inhibition, % at 10 µM | 2.1% of 190,000 active | AID 1362, 2008; in the data active means inhibition above about 58%; tested in S. cerevisiae
PMI act satM6P = human PMI activators, high substrate, primary screen, biochemical, fluorescence intensity, near-saturating mannose 6-phosphate. activation factor at 20 µM. coupled PMI enzyme assay, resazurin fluorescence, 20 min; active compounds read high; 1 = untreated enzyme, 0 = substrate-free blank. AID 1216, 2008. 0.34% of 190,000 active;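 active means activation factor of 2 or more at 20 µM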
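Material: human phosphomannose isomerase with PGI, G6PDH, diaphorase coupling enzymes. Quantity: 15 ng/mL PMI. Medium: HEPES pH 7.4 buffer with MgCl2 and Tween-20. Reagent: Near-saturating mannose-6-phosphate, 1.0 mM. Compound: 20 µM single dose. Times: enzyme reaction with compound 20 min at room temperature. Detection: resorufin fluorescence at Ex 544/Em 590 nm.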
Diaph act CS = compounds boosting diaphorase resazurin reduction – biochemical, uHTS, resorufin fluorescence, counter-screen for diaphorase-coupled primary assays, primary screen; Diaphorase/resazurin coupled assay, 16 min; active compounds read high; 1 = vehicle wells, 0 = NADH-free wells; activation factor at 20 µM; 0.005% of 190,000 active; AID 1229, 2008;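 active means diaphorase activity raised at least twofold by the compound at 20 µM; inactive means activation factor below 2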
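Material: purified diaphorase enzyme from Clostridium kluyveri; Also added: 0.114 mM NADH and 0.1 mM resazurin, final amounts; Doses: single compound dose of 20 µM, 1% DMSO final; Times: 16 min enzyme reaction, ambient temperature; Detection: resorufin fluorescence, excitation 544 nm, emission 590 nm; Measure: increased resorufin signal from activators or reducing compounds.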
L major viab = Leishmania major promastigote growth inhibition, primary screen | inhibition, % at 10 µM | 9% of 200,000 active | Leishmania major promastigotes, resazurin fluorescence viability | AID 1063, 2008; in the data active means inhibition above about 50%;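 further: promastigotes grown with compound for 44 hours at 28 °C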
Starred values were filed as active, the others as inactive.

SMILES	PMI activator	WT yeast gro inh	PMI act satM6P	Diaph act CS	L major viab
O=C(NCc1ccccc1)C(=O)Nc1nccs1	1	0	1	0.9	1
CCOC(=O)NC(=O)c1cn(CCN(C)C)c(=O)[nH]c1=O	1	13	1	0.9	-5
CC1(C)CC(=O)C2=C(C1)NC1=C(C(=O)c3ccccc31)C2c1ccc(Cl)cc1 (centres undefined)	1	12	1	0.8	60*
CCOC(=O)C1(Cc2ccccc2)CCN(Cc2ccc(C)s2)CC1	0.9	10	0.9	0.8	7
O=C1c2cccc3cccc(c23)C(=O)N1CCN1CCN(C(=S)Nc2ccc(Cl)cc2)CC1	1	8	1	1	34
CCOC(=O)N1CCN(CCC(=O)c2ccc(OC)cc2)CC1	1	1	0.8	1.2	82*
CCCOc1ccc(/C=C/C(=O)NCc2ccccc2)cc1	1	14	0.9	0.9	-1
Cc1ccccc1CSCCNC(=O)c1ccccc1	0.9	7	0.9	0.8	4
COc1cc(/C=N/NC(=O)Nc2cccc3nsnc23)cc(OC)c1OC	0.9	2	0.9	1	7
O=C(Nc1cccc(O)c1)c1ccccc1	0.9	-8	0.9	0.9	62*
O=C(Nc1cccc2ccccc12)N1CC=C(c2ccccc2)CC1	0.9	46	1	0.9	-6
CCCC(=O)NC(c1ccco1)c1cc(Cl)c2cccnc2c1O (centres undefined)	0.8	-6	0.8	0.6	-2
Cc1nc2c(ccc3nc(NC(=O)c4ccc5c(c4)OCCO5)sc32)s1	0.9	27	1	1.1	63*
Cc1ccc(CN2CCN(Cc3nc(C(C)C)cs3)CC2CCO)cc1 (centres undefined)	1	5	1	0.9	74*
COc1ccc(C(=O)NC(=S)Nc2ccccc2F)cc1	1	8	1	0.8	64*
O=C(/C=C/c1cccs1)N1CCN(c2ccc(O)cc2)CC1	0.9	-6	0.5	0.8	76*
CCCCCCn1c(N2CCN(c3ccccc3)CC2)nc2c1c(=O)n(C)c(=O)n2C	1	66*	0.9	0.9	33
Cc1nn(-c2ccccc2)c(Cl)c1/C=N/NC(=O)c1cccc(S(=O)(=O)N2CCCC2)c1	1.1	-2	1.1	0.9	-8
CCn1c(O)c(N=NC(=O)Cn2ccc(C(F)(F)F)n2)c2ccccc21	0.9	23	1	1	67*
Cc1ccccc1Nc1nc(N)nc(COC(=O)c2ccc(S(=O)(=O)N(C)C)cc2)n1	0.8	9	1	0.8	67*
Cc1cc2nnc(SCC(=O)N(C)C3CCS(=O)(=O)C3)n2c2ccccc12 (centres undefined)	1.2	-11	1.3	0.9	4
Cc1ccc(COC(=O)c2nn(C)c(=O)c3ccccc23)cc1	1	9	1	1	-9
CC(C)c1ccc(NC(=O)CCCN2C(=S)NC(C)(C)CC2C)cc1 (centres undefined)	1	21	1	0.9	1
S=C(c1ccc(Cl)cc1)N1CCN(Cc2ccccc2)CC1	1	22	1.1	1.1	23
Cc1ccc(S(=O)(=O)NCCSc2nnnn2-c2ccccc2)cc1	1	14	1	0.9	7
SMILES	PMI activator	WT yeast gro inh	PMI act satM6P	Diaph act CS	L major viab
O=C(NCCN1CCN(Cc2ccc([N+](=O)[O-])cc2)CC1)C(=O)Nc1ccccc1	0.9	-11	0.9	0.9	-2
Cc1cc([N+](=O)[O-])ccc1-c1ccc(/C=N/NC(=O)Cc2ccccc2)o1	0.9	18	0.9	0.9	9
Cc1ccc(C23CC4CC(CC(NC(=O)NCCN(C)C)(C4)C2)C3)cc1	1	-3	1	1	99*
N#CC(C#N)=C1C=CC=CN1/C(=C\c1ccco1)C(=O)c1ccc(Br)cc1	0.9	71*	0.9	0.9	24
COC(=O)c1sccc1NC(=O)Nc1cccc(F)c1	0.8	20	0.8	0.8	-9
CC1=NNC(=O)/C1=C\c1cn(-c2ccccc2)nc1-c1ccccc1	0.8	61	0.8	0.7	100*
